ChEMBL document CHEMBL4613305, “Chiral Separation, X-ray Structure, and Biological Evaluation of a Potent and Reversible Dual Binding Site AChE Inhibitor” (ACS Med Chem Lett, 2020)

Experiments:
Acetylcholinesterase [1] = target: T1, Acetylcholinesterase (Homo sapiens, UniProt P22303); assay: Inhibition of human AChE using acetylthiocholineiodide as substrate measured for every 30 sec for 5 mins by Ellman's method
Acetylcholinesterase [2] = target: T1, Acetylcholinesterase; assay: Mixed type inhibition of human AChE using acetylthiocholineiodide as substrate measured for every 30 sec for 5 mins by Ellman's method
Cholinesterase [3] = target: T2, Cholinesterase (Homo sapiens, UniProt P06276); assay: Inhibition of human BChE using butyrylthiocholineiodide as substrate measured for every 30 sec for 5 mins by Ellman's method
T2 sequence (P06276 whole entry): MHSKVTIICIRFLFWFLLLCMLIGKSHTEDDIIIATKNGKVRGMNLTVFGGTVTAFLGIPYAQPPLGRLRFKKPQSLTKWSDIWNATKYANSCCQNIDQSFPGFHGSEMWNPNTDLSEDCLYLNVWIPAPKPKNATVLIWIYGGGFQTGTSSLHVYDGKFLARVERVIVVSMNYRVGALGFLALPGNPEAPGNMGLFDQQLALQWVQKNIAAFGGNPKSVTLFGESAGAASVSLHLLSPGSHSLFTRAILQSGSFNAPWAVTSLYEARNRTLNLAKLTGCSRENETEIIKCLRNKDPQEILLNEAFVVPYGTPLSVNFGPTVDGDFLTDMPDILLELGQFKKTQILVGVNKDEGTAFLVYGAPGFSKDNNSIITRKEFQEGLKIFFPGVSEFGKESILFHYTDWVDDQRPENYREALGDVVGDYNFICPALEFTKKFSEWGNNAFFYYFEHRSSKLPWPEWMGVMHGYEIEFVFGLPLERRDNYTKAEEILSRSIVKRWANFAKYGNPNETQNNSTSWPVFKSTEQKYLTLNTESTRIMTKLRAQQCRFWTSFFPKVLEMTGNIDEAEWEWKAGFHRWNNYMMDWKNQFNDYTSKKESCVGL
Outline: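 Values are mean ± SEM of three independent experiments.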

Cholinesterase [4] = target: T2, Cholinesterase; assay: Inhibition of human BChE using butyrylthiocholineiodide as substrate at 10 uM measured for every 30 sec for 5 mins by Ellman's method relative to control
Outline: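 Single-concentration test, reported as % inhibition at 10 μM. Values are mean ± SEM of three independent experiments.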

[5] = target: Cholinesterases; ACHE & BCHE (Homo sapiens) (UniProt P06276+P22303); assay: Selectivity index, ratio of IC50 for human BChE to IC50 for human AChE; type: protein assay
Chain of Cholinesterases; ACHE & BCHE (Homo sapiens) (P06276 whole entry, looked up): as the sequence (P06276 whole entry) above
Chain of Cholinesterases; ACHE & BCHE (Homo sapiens) (P22303 whole entry, looked up): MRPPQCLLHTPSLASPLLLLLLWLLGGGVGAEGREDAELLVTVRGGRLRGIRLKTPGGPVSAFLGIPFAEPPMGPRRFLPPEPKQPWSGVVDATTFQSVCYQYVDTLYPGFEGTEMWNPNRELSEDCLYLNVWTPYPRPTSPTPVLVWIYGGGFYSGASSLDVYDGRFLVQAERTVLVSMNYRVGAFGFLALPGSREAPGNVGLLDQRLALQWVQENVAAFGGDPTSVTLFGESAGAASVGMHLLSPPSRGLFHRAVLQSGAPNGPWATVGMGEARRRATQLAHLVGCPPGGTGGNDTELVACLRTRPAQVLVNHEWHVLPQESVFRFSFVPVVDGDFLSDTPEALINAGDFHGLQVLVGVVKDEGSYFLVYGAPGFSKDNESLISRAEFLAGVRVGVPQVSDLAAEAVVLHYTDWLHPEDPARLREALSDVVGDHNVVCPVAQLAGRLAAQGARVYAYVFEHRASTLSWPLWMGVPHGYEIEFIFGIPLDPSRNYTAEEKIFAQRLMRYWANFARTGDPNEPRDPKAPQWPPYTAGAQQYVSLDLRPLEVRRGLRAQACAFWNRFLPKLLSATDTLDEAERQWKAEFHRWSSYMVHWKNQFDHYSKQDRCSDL

[6] = Apparent permeability across apical to basolateral side in MDCK-MDR1 cells at 75 uM incubated for 2 hrs by UV-spectroscopy; type: ADME, cell-based, Canis lupus familiaris; conditions: dog
Outline: (§1)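 MDCK-MDR1 monolayers expressing the P-gp efflux system. Apparent permeability (Papp) was measured in both directions: apical to basolateral, and basolateral to apical. Efflux ratio = Papp BL/Papp AP. Values are mean ± SEM of three independent experiments.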

[7] = Cytotoxicity against MDCK-MDR1 cells assessed as cell viability at 100 uM incubated for 72 hrs by MTT assay relative to control; type: ADME, cell-based, Canis lupus familiaris; conditions: dog, read-out: Activity
[8] = Efflux ratio of apparent permeability across basolateral to apical side to apical to basolateral side in MDCK-MDR1 cells at 75 uM incubated for 2 hrs by UV-spectroscopy; type: ADME, cell-based, Canis lupus familiaris; conditions: dog
Outline: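 MDCK-MDR1 monolayers expressing the P-gp efflux system. Apparent permeability was measured in both directions, apical→basolateral and basolateral→apical. Efflux ratio calculated as Papp BL / Papp AP. Papp values are mean ± SEM of three independent experiments.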

[9] = Apparent permeability across basolateral to apical side in MDCK-MDR1 cells at 75 uM incubated for 2 hrs by UV-spectroscopy; type: ADME, cell-based, Canis lupus familiaris; conditions: dog; outline: as §1
MDCK-MDR1 = assay: Cytotoxicity against MDCK-MDR1 cells assessed as cell viability incubated for 72 hrs by MTT assay relative to control; type: ADME, cell-based; conditions: Canis lupus familiaris, MDCK-MDR1, 72 h
[10] = Cytotoxicity against MDCK-MDR1 cells assessed as cell viability at 100 uM incubated for 24 hrs by MTT assay relative to control; type: ADME, cell-based, Canis lupus familiaris; conditions: dog, read-out: Activity
[11] = Cytotoxicity against human HepG2 cells assessed as cell viability at 20 to 100 uM incubated for 2 hrs by MTT assay relative to control; type: cell-based; conditions: read-out: Activity
Outline: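 HepG2 human liver cancer cells were exposed to 20–100 μM for 2 h. Viability was read by MTT reduction, expressed as % of untreated control cells in DMEM. Values are mean ± SEM of six replicates. Difference from control was tested by Student's t test (p < 0.01).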

Acetylcholinesterase [12] = target: T1, Acetylcholinesterase; assay: Potency index, ratio of Ki of donepezil to Ki of compound for mixed type inhibition of human AChE using acetylthiocholineiodide as substrate measured for every 30 sec for 5 mins by Ellman's method

T1 sequence (P22303 whole entry): as the sequence (P22303 whole entry, looked up) above

COc1cc2cc(NC(=O)[C@H]3CCC[C@@H](NCc4ccccc4)C3)c(=O)oc2cc1OC
IC50 (Acetylcholinesterase [1]): 0.38 µM
Ki (Acetylcholinesterase [2]): 0.0934 µM
IC50 (Cholinesterase [3]): 2.33 µM

COc1cc2cc(NC(=O)CCCNCc3ccccc3)c(=O)oc2cc1OC
IC50 (Acetylcholinesterase [1]): 0.748 µM
IC50 (Cholinesterase [3]): 0.181 µM

COc1cc2cc(NC(=O)C3CCN(Cc4ccccc4)CC3)c(=O)oc2cc1OC
IC50 (Acetylcholinesterase [1]): 0.223 µM
inhibition (Cholinesterase [4]): 21%

COc1cc2cc(NC(=O)[C@@H]3CCC[C@H](NCc4ccccc4)C3)c(=O)oc2cc1OC
Ratio IC50 [5]: 730
IC50 (Acetylcholinesterase [1]): 0.0192 µM
Ki (Acetylcholinesterase [2]): 0.0191 µM
IC50 (Cholinesterase [3]): 14.1 µM

COc1cc2cc(NC(=O)[C@H]3CCC[C@@H](NCc4ccccc4)C3)c(=O)oc2cc1OC (racemic) [listing 1 of 2 here]
IC50 (Acetylcholinesterase [1]): 0.0365 µM
Papp A→B at 2 h, 75 µM [6]: 37 ×10⁻⁶ cm/s
Ki (Acetylcholinesterase [2]): 0.0466 µM
viability at 72 h, 100 µM [7]: 37%
efflux ratio at 2 h, 75 µM [8]: 0.22
Papp B→A at 2 h, 75 µM [9]: 8.4 ×10⁻⁶ cm/s
IC50 (Cholinesterase [3]): 6.25 µM
IC50 (MDCK-MDR1): 30 µM
viability at 24 h, 100 µM [10]: 60%
viability at 2 h, up to 100 µM [11]: 80 to 90%

COc1cc2cc(NC(=O)[C@H]3CCC[C@@H](NCc4ccccc4)C3)c(=O)oc2cc1OC (racemic) [listing 2 of 2 here]
Ratio Ki (Acetylcholinesterase [12]): 4

CN1C(=O)CN=C(c2ccccc2)c2cc(Cl)ccc21 [DIAZEPAM]
efflux ratio at 2 h, 75 µM [8]: 0.7
